Experiments:
[1] = Compound was evaluated In vitro for inhibition of aldose reductase activity by 50% in rat RBC
How it was run: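 Rat (or dog) red blood cells from fasted male Sprague-Dawley rats (150-170 g, EDTA, aortic arch) or pooled beagle blood; 1 mL packed cells in 2 mL HBSS with 10 mM galactose plus inhibitor 1 to 5×10^-8 M, 3 h, 95% air/5% CO2, shaken. Erythrocyte galactitol measured; IC50 mean ± SD of three to six replicate experiments.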

[2] = species: Rattus norvegicus; assay: Dose at which the tissue level of polyol accumulation was reduced by 50% was evaluated for 12 days in sciatic nerve; format: functional; details: 288 h
[3] = species: Rattus norvegicus; assay: Dose at which the tissue level of polyol accumulation was reduced by 50% was evaluated for 14 days in RBC; format: functional; details: 336 h
How it was run: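 Male Sprague-Dawley rats (200-250 g, 12 per group) made diabetic with streptozocin 60 mg/kg iv in cold 0.03 M citrate pH 4.5; plasma glucose kept between 300 and 550 mg/dl. Compound was suspended in 2% Tween 80/saline and gavaged daily for 14 days. On day 15, RBC, lens and sciatic nerve polyol was measured. ED50 by nonlinear regression of log dose.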

[4] = species: Rattus norvegicus; assay: Dose at which the tissue level of polyol accumulation was reduced by 50% was evaluated for 14 days in sciatic nerve; format: functional; details: Rattus norvegicus, Sciatic nerve, 336 h; read-out: ED50
How it was run: (§1)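 Male Sprague-Dawley rats (70-90 g, six per group) fed chow with 20% galactose and compound in the diet for 4 or 14 days. After a 3-h fast, lens and sciatic nerve were removed and frozen, and galactitol was quantitated in nmol/mg wet weight. ED50 from nonlinear regression of log dose vs tissue polyol.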

[5] = species: Rattus norvegicus; assay: Dose at which the tissue level of polyol accumulation was reduced by 50% was evaluated for 4 days in lens; format: functional; details: Lens of camera-type eye, 96 h; how it was run: as §1
[6] = species: Rattus norvegicus; assay: Dose at which the tissue level of polyol accumulation was reduced by 50% was evaluated for 4 days in sciatic nerve; format: functional; details: 96 h; how it was run: as §1
[7] = species: Rattus norvegicus; assay: Dose at which the tissue level of polyol accumulation was reduced by 50% was evaluated for 12 days in lens; format: functional; details: Lens of camera-type eye, 288 h
[8] = molecular target: T1, Aldo-keto reductase family 1 member B1 (Bos taurus, UniProt P16116); assay: In vitro inhibition of aldose reductase activity in a partially purified bovine lens preparation
[9] = test system: Rattus norvegicus; assay: Percentage Inhibition of galactitol accumulation in the sciatic nerve of rats fed with the dose of 0.5 mg/kg/day; format: functional
How it was run: (§2)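 Male Sprague-Dawley rats (70-90 g), six per group, fed 20% galactose chow with compound in the diet for 4 days; glucose-fed controls. After a 3-h fast, lens or sciatic nerve galactitol was measured as nmol/mg wet weight. Percent inhibition vs galactose-fed controls, mean ± SEM; ANOVA with Dunnett's test.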

[10] = molecular target: Aldo-keto reductase family 1 member B1 (Bos taurus) (UniProt P16116); assay: Inhibition of aldose reductase activity in a partially purified bovine lens preparation at 10e-7 M
How it was run: (§3)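 Partially purified bovine lens aldose reductase (ammonium sulfate fractionation). NADPH oxidation read at 340 nm, 37 °C, in 30 mM sodium phosphate pH 6.2, 0.2 M LiSO4, […], 1% DMSO. Enzyme was preincubated with inhibitor for 5 min, then the reaction was started with 5 mM DL-glyceraldehyde. Duplicates; IC50 from linear regression of log concentration vs percent inhibition.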

[11] = molecular target: Aldo-keto reductase family 1 member B1 (Bos taurus) (UniProt P16116); assay: Inhibition of aldose reductase activity in a partially purified bovine lens preparation at 4*10e-8 M; how it was run: as §3
[12] = Half-life In vitro; format: ADME
[13] = molecular target: T1, Aldo-keto reductase family 1 member B1; assay: In vitro inhibition of aldose reductase activity in a partially purified bovine lens preparation at 4*10e-8 M; NS=Not significant; how it was run: as §3
[14] = molecular target: T1, Aldo-keto reductase family 1 member B1; assay: Compound was evaluated In vitro for inhibition of aldose reductase activity in a partially purified bovine lens preparation at 10e-7 M; NS=Not significant; how it was run: as §3
[15] = test system: Rattus norvegicus; assay: Percentage Inhibition of galactitol accumulation in the lens of rats fed with the dose of 0.9 mg/kg/day; format: functional; details: Lens of camera-type eye; how it was run: as §2
[16] = test system: Rattus norvegicus; assay: Percentage Inhibition of galactitol accumulation in the sciatic nerve of rats fed with the dose of 0.9 mg/kg/day; format: functional; how it was run: as §2
[17] = species: Rattus norvegicus; assay: Percentage Inhibition of galactitol accumulation in the sciatic nerve of rats
[18] = Log P value by using Octanol / pH 7.4 buffer; format: physicochemical
How it was run: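 Partition measured between octanol and pH 7.4 buffer.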

[19] = test system: Rattus norvegicus; assay: Percentage Inhibition of galactitol accumulation in the lens of rats fed with the dose of 1.1 mg/kg/day; format: functional; details: Lens of camera-type eye; how it was run: as §2
[20] = test system: Rattus norvegicus; assay: Percentage Inhibition of galactitol accumulation in the lens of rats fed with the dose of 3.0 mg/kg/day; format: functional; details: Lens of camera-type eye; how it was run: as §2
[21] = test system: Rattus norvegicus; assay: Percentage Inhibition of galactitol accumulation in the sciatic nerve of rats fed with the dose of 1.1 mg/kg/day (values are mean of six animals, p<0.01); format: functional; how it was run: as §2
[22] = test system: Rattus norvegicus; assay: Percentage Inhibition of galactitol accumulation in the sciatic nerve of rats fed with the dose of 1.0 mg/kg/day; format: functional; how it was run: as §2

Row | Compound | IC50 [8] | inhibition [10] | inhibition [11] | other results
1 | COc1ccc2c(C(=S)N(C)CC(=O)O)cccc2c1C(F)(F)F [TOLRESTAT] |  |  |  | IC50 [1]: 27.2 nM; ED50 [2]: 4.5 mg/kg/day; ED50 [3]: 1.9 mg/kg/day; ED50 [4]: 3.8 mg/kg/day; ED50 [5]: 128 mg/kg/day; ED50 [6]: 6.4 mg/kg/day; ED50 [7]: 28 mg/kg/day
2 | O=C1C[C@@]2(C(=O)N1)C(=O)N(Cc1ccc(Br)cc1F)C(=O)c1ccccc12 | 9.7 nM |  |  | half-life [12]: 240 min; inhibition in vivo at 0.5 mg/kg/day [9]: 83%
3 | O=C1CC2(C(=O)N1)C(=O)N(Cc1ccc(Cl)cc1)C(=O)c1ccccc12 (stereo unspecified) | 22 nM |  |  | 
4 | CON1C(=O)c2ccccc2C2(CC(=O)NC2=O)C1=O (stereo unspecified) |  |  |  | IC50 [13]: Not Active; IC50 [14]: Not Active
5 | CN1C(=O)c2ccc([N+](=O)[O-])cc2C2(CC(=O)NC2=O)C1=O (stereo unspecified) |  | 71% | 53% | 
6 | CN1C(=O)c2ccc(C(F)(F)F)cc2C2(CC(=O)NC2=O)C1=O (stereo unspecified) |  | 64% | 46% | inhibition in vivo at 0.9 mg/kg/day [15]: 20%; inhibition in vivo at 0.9 mg/kg/day [16]: 38%
7 | CCCN1C(=O)c2ccccc2C2(CC(=O)NC2=O)C1=O (stereo unspecified) |  | 19% |  | 
8 | CCN1C(=O)c2ccccc2C2(CC(=O)NC2=O)C1=O (stereo unspecified) |  | 27% | 17% | 
9 | O=C1C[C@@]2(C(=O)N1)C(=O)N(Cc1ccc(Br)cc1F)C(=O)c1ccc(F)cc12 | 9 nM |  |  | half-life [12]: 30 min; ED50 [17]: 0.09 mg/kg
10 | CN1C(=O)c2ccc(Cl)cc2C2(CC(=O)NC2=O)C1=O (stereo unspecified) |  | 72% | 43% | logD [18]: 0.58; inhibition in vivo at 1.1 mg/kg/day [19]: 33%; inhibition in vivo at 3 mg/kg/day [20]: 59%; inhibition in vivo at 1.1 mg/kg/day [21]: 75%; inhibition in vivo at 0.5 mg/kg/day [9]: 54%

Now from value to molecule, other results behind:

Row | IC50 [8] | inhibition [10] | inhibition [11] | Compound | other results
11 | 15 nM |  |  | O=C1CC2(C(=O)N1)C(=O)N(Cc1nc3ccccc3s1)C(=O)c1ccccc12 (stereo unspecified) | 
12 | 25 nM |  |  | O=C1CC2(C(=O)N1)C(=O)N(Cc1ccc(C(F)(F)F)cc1)C(=O)c1ccccc12 (stereo unspecified) | 
13 | 30 nM |  |  | COc1ccc2c(c1F)C1(CC(=O)NC1=O)C(=O)N(Cc1ccc(Br)cc1F)C2=O (stereo unspecified) | inhibition in vivo at 0.5 mg/kg/day [9]: 43%
14 | 38 nM |  |  | O=C1CC2(C(=O)N1)C(=O)N(Cc1ccc(Br)cc1F)C(=O)c1ccc(C(F)(F)F)cc12 (stereo unspecified) | 
15 |  | 84% | 66% | COc1cc2c(cc1Cl)C1(CC(=O)NC1=O)C(=O)N(C)C2=O (stereo unspecified) | inhibition in vivo at 0.5 mg/kg/day [9]: 51%
16 | 28 nM |  |  | COc1cc2c(cc1Br)C1(CC(=O)NC1=O)C(=O)N(Cc1ccc(Br)cc1F)C2=O (stereo unspecified) | inhibition in vivo at 0.5 mg/kg/day [9]: 55%
17 | 23 nM |  |  | O=C1CC2(C(=O)N1)C(=O)N(Cc1ccc(Br)cc1F)C(=O)c1c(F)cccc12 (stereo unspecified) | inhibition in vivo at 0.5 mg/kg/day [9]: 51%
18 |  | 17% | 19% | CCCCN1C(=O)c2ccccc2C2(CC(=O)NC2=O)C1=O (stereo unspecified) | 
19 | 20 nM |  |  | O=C1CC2(C(=O)N1)C(=O)N(Cc1ccc(Br)cc1F)C(=O)c1cc(F)ccc12 (stereo unspecified) | 
20 | 32 nM |  |  | O=C1C[C@]2(C(=O)N1)C(=O)N(Cc1ccc(Br)cc1F)C(=O)c1ccc(F)cc12 | half-life [12]: 30 min; ED50 [17]: 0.15 mg/kg
21 |  | 65% | 35% | Cc1ccc2c(c1)C1(CC(=O)NC1=O)C(=O)N(C)C2=O (stereo unspecified) | 
22 |  | 85% | 43% | CN1C(=O)c2ccc(Br)cc2C2(CC(=O)NC2=O)C1=O (stereo unspecified) | logD [18]: 0.8; inhibition in vivo at 1 mg/kg/day [22]: 54%

Source: ChEMBL document CHEMBL1127561, “Novel spirosuccinimide aldose reductase inhibitors derived from isoquinoline-1,3-diones: 2-[(4-bromo-2-fluorophenyl)methyl]-6- fluorospiro[isoquinoline-4(1H),3'-pyrrolidine]-1,2',3,5'(2H)-tetrone and congeners. 1” (J Med Chem, 1994)
